Assay results pooled from the literature.
Target: Mitogen-activated protein kinase kinase kinase 4 (MAP3K4, Homo sapiens, UniProt Q9Y6R4)

SMILES | assay | setting | remaining binding [%]
O=C(NCCCN1CCOCC1)c1ccc(Nc2nccc(-c3cc4ccccc4s3)n2)cc1 | binding, competition with immobilised ligand | 1 µM | 68
CN(C)c1nccc(-c2cnc3ncccn23)n1 | binding | 1 µM | 100
CC(=O)N1CCC(c2ccc(C(=O)NC3=NCCN3)cc2C(F)(F)F)CC1 | cell-free assay, competition with immobilised ligand | 1 µM | 81
C[C@@H](c1ccc(-n2cnc3c(N)ncnc32)cc1)N1CCc2nn(C)c(Cc3ccccc3)c2C1=O | binding, competition with immobilised ligand | 0.1 µM | 100
CSc1cccnc1N1CCN(Cc2nc3ccccc3[nH]2)CC1 | cell-free assay, competition with immobilised ligand | 1 µM | 100
c1cnn2ncc(-c3ccnc(N4CCC45COC5)n3)c2c1 | binding | 1 µM | 97
C[C@@H]1CN(c2ccc3ncc(-c4ccc5[nH]nc(C6CC6)c5c4)n3n2)C[C@H](C)O1 | binding, competition with immobilised ligand | 50 nM | 100
C[C@@H]1CCN(c2nccc(-c3cnn4ncccc34)n2)C1 | binding | 1 µM | 100
O=C(NCCCN1CCOCC1)c1ccc(Nc2ncc(Cl)c(-c3ccc(Cl)s3)n2)cc1 | binding, competition with immobilised ligand | 1 µM | 54
CNC(=O)[C@@H]1CC[C@@H](n2c(-c3ccc4cnccc4c3)nc3ccc(C(=O)NCc4cccc(C(N)=O)c4)cc32)C1 | binding, competition with immobilised ligand | 1 µM | 100
N[C@H]1CCN(c2nccc(-c3cnn4ncccc34)n2)C1 | binding | 1 µM | 100
Nc1ncc2c(n1)-c1c([nH]c3ccc(C#CC4CC4)cc13)CCCC2 | binding, competition with immobilised ligand | 1 µM | 92
Cc1nc(N2CC[C@@H](O)C2)ncc1-c1cc(C(F)(F)F)cc2[nH]ncc12 | binding, competition with immobilised ligand | 1 µM | 100
O=C(Nc1c[nH]nc1C(=O)NC1CCNCC1)c1cc(F)cc(F)c1 | binding, competition with immobilised ligand | 1 µM | 100
F[C@@H]1CCN(c2nccc(-c3cnn4ncccc34)n2)C1 | binding | 1 µM | 78
O=C(O)[C@H]1[C@H](Cn2nnc3ccccc3c2=O)CC[C@@H]1C(=O)c1ccc(OCCC2CCOCC2)cc1 | cell-free assay, competition with immobilised ligand | 1 µM | 100
C=CC(=O)N1CCC(C(=O)NCC(=O)N2CCN(c3nc(-c4cnc(N)nc4C(F)F)nc(N4CCOCC4)n3)CC2)CC1 | binding, competition with immobilised ligand | 1 µM | 100
O=C(N[C@H]1CCCCC/C=C\C2C[C@@]2(C(=O)O)NC(=O)[C@@H]2C[C@@H](Oc3ccncc3)CN2C1=O)OC1CCCC1 (some centres unmarked) | binding, competition with immobilised ligand | 1 µM | 91
c1cncc(-c2cccc(Nc3nccc(NC4CCCCC4)n3)c2)c1 | binding, competition with immobilised ligand | 10 µM | 88
C[C@@]1(Cc2ccc(C#N)cc2)C(=O)N(c2cc(Cl)cc(Cl)c2)c2ncc(C(=O)NC3(c4nc(C5CCC5)no4)CC3)n21 | cell-free assay, competition with immobilised ligand | 1 µM | 100
O=C(c1ccc(Nc2ncc(Cl)c(-c3cc4ccccc4s3)n2)cc1)N1CCC(N2CCCC2)CC1 | binding, competition with immobilised ligand | 1 µM | 33
CN(C)C(=O)Cn1cc(-c2nc(C3(c4ccc(-c5cnc(N)nc5)cc4)CC3)no2)cn1 | cell-free assay, competition with immobilised ligand | 1 µM | 92
CN(C)c1ncc(F)c(-c2cnn3ncccc23)n1 | binding | 1 µM | 100
